Among the data in the RNAGym collection of RNA variant scans (doi:10.1126/science.aae0568) are yeast fitness values, retold here.

This sample holds only a part of the variants without activity. Where only a bound is given, the exact number is not on record here.

Sequences and labels used below:
B1: tRNA (parent)
chain: GUUCCGUUGGCGUAAUGGUAACGCGUCUCCCUCCUAAGGAGAAGACUGCGGGUUCGAGUCCCGUACGGAACG

In this series the parent is B1. Put plainly: yeast fitness relative to wild type (ratio to wild type); higher = fitter; tRNA-Arg(CCU), competitive growth, 37 C, YPD. The method in brief: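 A pool of Saccharomyces cerevisiae strains, each with a tRNA-Arg(CCU) gene variant at the native genomic locus, was competed in YPD at 37°C for 24 hours across six parallel replicates. The variants had been chemically synthesised at a 3% per-site mutation rate over 69 sites, and gene amplicons before and after competition were read by 100-nucleotide paired-end sequencing. Darwinian fitness relative to wild type rested on changes in genotype frequencies. Genotypes required ≥ 100 starting reads, and estimates < 0.5 were set to 0.5.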
As for C22U C46G C55A C66A, the yeast fitness amounted to 0.564.

As to C22U C31A A37C U47C G67A, the yeast fitness was no more than 0.5.

For the variant C22U A57C, the yeast fitness was 0.661.

Turning to C22U A57G, the yeast fitness stood at 0.775.

Consider C22U A57U, for which the yeast fitness was found to be 0.617.

With C22U A45C G50A G67C A69C, the yeast fitness was no more than 0.5.

As to C22U C30U C33U A45C, the yeast fitness stood at 0.548.

On to C22U G25A U32A A36C A70G, for which the yeast fitness is no more than 0.5.

C22U C27A C46A: the yeast fitness came out at 0.66.

For the variant C22U C30U A37G G48C C55G, the yeast fitness was no more than 0.5.

On to C22U A40U U64A, for which the yeast fitness is no more than 0.5.

On to C22U C34G A36U, for which the yeast fitness was 0.519.

For the variant C22U A42G A45C C55G U64G, the yeast fitness was no more than 0.5.

For the variant C22U C60G U64G, the yeast fitness was no more than 0.5.

On to C22U C30A A42C G58A, for which the yeast fitness was no more than 0.5.

Turning to C22U C46A G67A, the yeast fitness was 0.657.

In the case of C22U G25C U28C A36G G51A G67A, the yeast fitness was no more than 0.5.

With C22U G25A C55U C66U, the yeast fitness was no more than 0.5.

Turning to C22U U28A C29U G38A, the yeast fitness is no more than 0.5.

Regarding C22U C29A U47C G68A A69C, the yeast fitness is no more than 0.5.

As to C22U G48A C55U, the yeast fitness stood at 0.599.

Take C22U G58C A69G: the yeast fitness came to 0.602.

With C22U A40G C61U A70U, the yeast fitness is 0.547.

On to C22U C27U C33G G44C A65U, for which the yeast fitness amounted to 0.574.

C22U U28C C29G C33A C62U G63A U64A: the yeast fitness is no more than 0.5.

As to C22U C31G G67C, the yeast fitness is 0.653.

In the case of C22U C34A, the yeast fitness stood at 0.641.

C22U C34U: the yeast fitness amounted to 0.665.

For C22U G25A, the yeast fitness is 0.849.

For the variant C22U G25C, the yeast fitness came to 0.697.

For the variant C22U G68C, the yeast fitness came to 0.717.

Regarding C22U G68A, the yeast fitness came to 0.852.

For C22U C31G C49U A65G, the yeast fitness was no more than 0.5.

For C22U A40G G63C, the yeast fitness was found to be 0.531.

Consider C22U G39A C49G, for which the yeast fitness is no more than 0.5.

In the case of C22U U35C A37C, the yeast fitness is no more than 0.5.

Take C22U G56C: the yeast fitness was found to be 0.608.

C22U C62U A65C: the yeast fitness came to 0.691.

On to C22U A43G, for which the yeast fitness is 0.835.

In the case of C22U A43U, the yeast fitness was found to be 0.788.

As to C22U G38A G68A, the yeast fitness came to 0.584.

Turning to C22U U32G C34U G38U A40G C55G A70U, the yeast fitness was no more than 0.5.

Regarding C22U C27U C55A A57U C61G, the yeast fitness is no more than 0.5.

Regarding C22U C31A, the yeast fitness was found to be 0.762.

As to C22U G25A U54C A65U, the yeast fitness was found to be 0.555.

For C22U G38A, the yeast fitness is 0.748.

Turning to C22U C24U G58C A65C, the yeast fitness is no more than 0.5.

With C22U C24A C27U, the yeast fitness is no more than 0.5.

As for C22U C30U A40C C55A A65G, the yeast fitness was no more than 0.5.

For C22U C30G G51C G56U, the yeast fitness was no more than 0.5.

In the case of C22U A40G C46U G63A, the yeast fitness was no more than 0.5.

For the variant C22U C31G G48C, the yeast fitness is no more than 0.5.

As for C22U C29U, the yeast fitness amounted to 0.821.

On to C22U A45U G52C A57U, for which the yeast fitness is no more than 0.5.

C22U C34U C62U A70C: the yeast fitness was no more than 0.5.

In the case of C22U U32C G48C A57G G68C, the yeast fitness is no more than 0.5.

Take C22U G23A G48A A65U: the yeast fitness is no more than 0.5.

As to C22U C24U C33U A40U, the yeast fitness was no more than 0.5.

Turning to C22U U28C C49A, the yeast fitness is no more than 0.5.

Turning to C22U C33G, the yeast fitness turned out to be 0.551.

With C22U C33U, the yeast fitness was determined as 0.717.

Turning to C22U C33U G51A, the yeast fitness is no more than 0.5.

On to C22U U47A G63A, for which the yeast fitness was determined as 0.503.

As for C22U C27G A37G A42C, the yeast fitness is no more than 0.5.

Take C22U G23A A70C: the yeast fitness was no more than 0.5.

C22U C30U A37G C66U: the yeast fitness is no more than 0.5.

For the variant C22U C33U G52A, the yeast fitness was 0.566.

Consider C22U C33U C34A G38C G52A, for which the yeast fitness amounted to 0.601.

Consider C22U C24G C55U, for which the yeast fitness was no more than 0.5.

Consider C22U C24A U28G, for which the yeast fitness was 0.542.

Regarding C22U G48C, the yeast fitness is 0.863.

Regarding C22U G67C, the yeast fitness amounted to 0.822.

As to C22U G50U G63A, the yeast fitness is no more than 0.5.

As for C22U U26A C34A A37U G48C, the yeast fitness stood at 0.799.

In the case of C22U C27G U28G U32G A45G, the yeast fitness is no more than 0.5.

In the case of C22U G44A C46G G51A C66G, the yeast fitness was no more than 0.5.

Consider C22U C24U A45G G56C, for which the yeast fitness was no more than 0.5.

Regarding C22U U26A C29U U54C C66U, the yeast fitness was no more than 0.5.

Take C22U G58C A65C: the yeast fitness is no more than 0.5.

For the variant C22U U32C G51A C61G, the yeast fitness was no more than 0.5.

In the case of C22U C31G C49U C66U G67A, the yeast fitness was 0.563.

On to C22U G25C C62U, for which the yeast fitness was determined as 0.67.

C22U C60U: the yeast fitness was 0.723.

In the case of C22U A42G U53C C55G A70U, the yeast fitness was no more than 0.5.

C22U G44C G48A G51A: the yeast fitness stood at 0.57.

Regarding C22U C66U A69C, the yeast fitness worked out at 0.593.

As to C22U U32G C34U A40G, the yeast fitness came to 0.62.

C22U C27G: the yeast fitness was 0.721.

As for C22U C27U, the yeast fitness was 0.713.

For the variant C22U C46G C49G, the yeast fitness is 0.564.

As for C22U G52C U54C, the yeast fitness is no more than 0.5.

As to C22U A70G, the yeast fitness was determined as 0.784.

As for C22U A69U, the yeast fitness stood at 0.799.

Take C22U C30U C33U A45C A65C: the yeast fitness is no more than 0.5.

Regarding C22U A43U C55G, the yeast fitness turned out to be 0.595.

With C22U C24A A42U C49U C61U, the yeast fitness is no more than 0.5.

Consider C22U C24U C33G, for which the yeast fitness amounted to 0.502.

As for C22U C30A C49A C55A C62U C66U, the yeast fitness stood at 0.667.

With C22U C34G G39A C66U, the yeast fitness was no more than 0.5.

In the case of C22U U28A A37U G51C C66U, the yeast fitness was 0.606.

For the variant C22U C30U U47A, the yeast fitness is no more than 0.5.

For C22U G23C C55U C60G, the yeast fitness was found to be 0.54.

C22U G25A G50A A69U: the yeast fitness was no more than 0.5.

For C22U A40U G48A, the yeast fitness is no more than 0.5.

Turning to C22U G23A G56A, the yeast fitness is no more than 0.5.

Regarding C22U G51C C61G A70C, the yeast fitness is 0.514.

C22U C60U A70U: the yeast fitness is 0.678.

Turning to C22U C30G G50A, the yeast fitness is no more than 0.5.

Take C22U U35C C55A A65G C66U: the yeast fitness was no more than 0.5.

As to C22U G25A A65U, the yeast fitness was 0.687.

As for C22U U35C A36C, the yeast fitness is no more than 0.5.

As for C22U C30U C33U U47A G58A A65C, the yeast fitness is no more than 0.5.

On to C22U U32A C46G G52C C62U, for which the yeast fitness is no more than 0.5.

In the case of C22U U32C C61G A69C, the yeast fitness is no more than 0.5.

For the variant C22U C27G A69U, the yeast fitness was determined as 0.508.

As to C22U U28C C34U A40C U64A, the yeast fitness is 0.762.

On to C22U A42U G51C, for which the yeast fitness amounted to 0.647.

C22U G25C C33U A37U: the yeast fitness is no more than 0.5.

Consider C22U C31U U47G, for which the yeast fitness is no more than 0.5.

Consider C22U C27A G58A, for which the yeast fitness was 0.568.

Regarding C22U G44C, the yeast fitness worked out at 0.812.

Take C22U G38C A65U C66U: the yeast fitness is 0.547.

Turning to C22U G25C C31U, the yeast fitness was 0.625.

For the variant C22U C55G, the yeast fitness is 0.578.

For the variant C22U C55U, the yeast fitness stood at 0.686.

As to C22U U35A G67U, the yeast fitness was no more than 0.5.

For C22U U32C G52A C61U, the yeast fitness was no more than 0.5.

For the variant C22U A65U A70U, the yeast fitness worked out at 0.628.

With C22U U35A, the yeast fitness amounted to 0.553.

Consider C22U G25C U28C A36G G51A, for which the yeast fitness is no more than 0.5.

For the variant C22U G38C G48A, the yeast fitness is no more than 0.5.

Regarding C22U U32G C34U A40G G58A C66U, the yeast fitness was no more than 0.5.

As for C22U C46G A65G, the yeast fitness was no more than 0.5.

Turning to C22U C31G G51A, the yeast fitness was found to be 0.563.

In the case of C22U G39C G48C, the yeast fitness amounted to 0.516.

For the variant C22U C24G U35C G56C U64A, the yeast fitness is no more than 0.5.

C22U C29A G68A A69C: the yeast fitness turned out to be 0.55.

As for C22U U28A C33G G58A C66U, the yeast fitness is no more than 0.5.

In the case of C22U U32A C46G G52C, the yeast fitness was no more than 0.5.

In the case of C22U C55U A65G, the yeast fitness is no more than 0.5.

As for C22U C29U G41A C55U C61A, the yeast fitness is no more than 0.5.

C22U C49G: the yeast fitness turned out to be 0.87.

For the variant C22U C27U A57U C61G, the yeast fitness worked out at 0.574.

Take C22U A42G U54C C55G A70U: the yeast fitness was no more than 0.5.

For the variant C22U C27U U32A C66U G67C, the yeast fitness is no more than 0.5.

For the variant C22U C24G C49G G56A, the yeast fitness is no more than 0.5.

C22U C27U A70C: the yeast fitness was determined as 0.599.

As to C22U C31G A43U C60A, the yeast fitness is no more than 0.5.

As to C22U C49U U64A, the yeast fitness turned out to be 0.53.

Regarding C22U C24U U26A U47C, the yeast fitness is no more than 0.5.

C22U A43C A70C: the yeast fitness is 0.643.

Turning to C22U C29U G39A G41A, the yeast fitness was no more than 0.5.

Take C22U C24G C30G A40U: the yeast fitness is no more than 0.5.

Regarding C22U C55U G67C, the yeast fitness was no more than 0.5.

Regarding C22U U26A U47C C62A, the yeast fitness is no more than 0.5.

As for C22U G51C, the yeast fitness is 0.512.

As to C22U G25A C31A, the yeast fitness amounted to 0.728.

Consider C22U C61A C66U, for which the yeast fitness is no more than 0.5.

Turning to C22U G25C C33A, the yeast fitness came to 0.552.

Regarding C22U C30G A57U, the yeast fitness was no more than 0.5.

Consider C22U C34G A36U A65C, for which the yeast fitness stood at 0.573.

In the case of C22U C29A A36G A45U, the yeast fitness was no more than 0.5.

Take C22U G41C: the yeast fitness turned out to be 0.698.

Consider C22U C33G A65G, for which the yeast fitness was no more than 0.5.

C22U U32C A45U C46U A57U: the yeast fitness is no more than 0.5.

On to C22U C31G A43U, for which the yeast fitness stood at 0.612.

C22U U26A U47C: the yeast fitness is no more than 0.5.
